Measured values: ChEMBL document CHEMBL3864121, “Development of ebsulfur analogues as potent antibacterials against methicillin-resistant Staphylococcus aureus” (Bioorg Med Chem, 2016)
Values after ≈ are worked out from the molar mass of the structure shown.

Columns and labels:
Assay type in all cases: functional
Staphylococcus aureus [1] = test: Antibacterial activity against methicillin-resistant Staphylococcus aureus C14 measured after overnight incubation by broth double-dilution method
Method in brief: (§1)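 MIC by broth double-dilution in liquid Mueller-Hinton medium. Values are reported in µg/mL.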

Staphylococcus aureus [2] = test: Antibacterial activity against methicillin-resistant Staphylococcus aureus S22 measured after overnight incubation by broth double-dilution method; method in brief: as §1
Staphylococcus aureus [3] = test: Antibacterial activity against methicillin-resistant Staphylococcus aureus G14 measured after overnight incubation by broth double-dilution method; method in brief: as §1
Staphylococcus aureus [4] = test: Antibacterial activity against methicillin-resistant Staphylococcus aureus C7 measured after overnight incubation by broth double-dilution method; method in brief: as §1
Staphylococcus aureus [5] = test: Antibacterial activity against methicillin-resistant Staphylococcus aureus S17 measured after overnight incubation by broth double-dilution method; method in brief: as §1
Staphylococcus aureus [6] = test: Antibacterial activity against methicillin-resistant Staphylococcus aureus G1 measured after overnight incubation by broth double-dilution method; method in brief: as §1
Staphylococcus aureus [7] = test: Antibacterial activity against methicillin-sensitive Staphylococcus aureus ATCC 25923 measured after overnight incubation by broth double-dilution method; method in brief: as §1
Staphylococcus aureus [8] = test: Antibacterial activity against methicillin-resistant Staphylococcus aureus G6 measured after overnight incubation by broth double-dilution method; method in brief: as §1
Staphylococcus aureus [9] = test: Antibacterial activity against methicillin-resistant Staphylococcus aureus S14 measured after overnight incubation by broth double-dilution method; method in brief: as §1
Staphylococcus aureus [10] = test: Antibacterial activity against methicillin-resistant Staphylococcus aureus ATCC 33591 measured after overnight incubation by broth double-dilution method; method in brief: as §1
Staphylococcus aureus [11] = test: Antibacterial activity against methicillin-resistant Staphylococcus aureus G12 measured after overnight incubation by broth double-dilution method; method in brief: as §1
Staphylococcus aureus [12] = test: Antibacterial activity against methicillin-sensitive Staphylococcus aureus ATCC 29213 measured after overnight incubation by broth double-dilution method; method in brief: as §1
Staphylococcus aureus [13] = test: Antibacterial activity against methicillin-resistant Staphylococcus aureus BRS3 measured after overnight incubation by broth double-dilution method; method in brief: as §1
Staphylococcus aureus [14] = test: Antibacterial activity against methicillin-resistant Staphylococcus aureus 2 measured after overnight incubation by broth double-dilution method; method in brief: as §1
Enterococcus = test: Antibacterial activity against Vancomycin-resistant Enterococcus measured after overnight incubation by broth double-dilution method; method in brief: as §1
Staphylococcus aureus [15] = test: Antibacterial activity against methicillin-resistant Staphylococcus aureus S24 measured after overnight incubation by broth double-dilution method; method in brief: as §1
Staphylococcus aureus [16] = test: Antibacterial activity against methicillin-resistant Staphylococcus aureus C16 measured after overnight incubation by broth double-dilution method; method in brief: as §1
[17] = system: Mycolicibacterium smegmatis; test: Antibacterial activity against Mycobacterium smegmatis MC2-155 measured after overnight incubation by broth double-dilution method; conditions: str. MC2 155; method in brief: as §1
Staphylococcus aureus [18] = test: Antibacterial activity against methicillin-resistant Staphylococcus aureus C2 measured after overnight incubation by broth double-dilution method; method in brief: as §1
Staphylococcus aureus [19] = test: Antibacterial activity against methicillin-resistant Staphylococcus aureus C19 measured after overnight incubation by broth double-dilution method; method in brief: as §1
Staphylococcus aureus [20] = test: Antibacterial activity against methicillin-resistant Staphylococcus aureus USA600 measured after overnight incubation by broth double-dilution method; method in brief: as §1
Enterococcus faecium = test: Antibacterial activity against Enterococcus faecium BM4105-RF measured after overnight incubation by broth double-dilution method; method in brief: as §1
Staphylococcus aureus [21] = test: Antibacterial activity against methicillin-resistant Staphylococcus aureus USA300 measured after overnight incubation by broth double-dilution method; method in brief: as §1
Staphylococcus aureus [22] = test: Antibacterial activity against methicillin-sensitive Staphylococcus aureus ATCC 6538 measured after overnight incubation by broth double-dilution method; method in brief: as §1
Enterococcus faecalis [23] = test: Antibacterial activity against Enterococcus faecalis ATCC 49533 measured after overnight incubation by broth double-dilution method
Method in brief: (§2)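 MIC by broth double-dilution in Mueller-Hinton medium. Re-testing at the time-kill inoculum used 1×10^6 CFU/mL.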

Enterococcus faecalis [24] = test: Antibacterial activity against Enterococcus faecalis ATCC 29212 measured after overnight incubation by broth double-dilution method; method in brief: as §2
Staphylococcus aureus [25] = test: Antibacterial activity against methicillin-resistant Staphylococcus aureus USA100 measured after overnight incubation by broth double-dilution method; method in brief: as §1
Staphylococcus aureus [26] = test: Antibacterial activity against methicillin-resistant Staphylococcus aureus C1 measured after overnight incubation by broth double-dilution method; method in brief: as §1
[27] = system: Staphylococcus epidermidis; test: Antibacterial activity against Staphylococcus epidermidis ATCC 35984 measured after overnight incubation by broth double-dilution method; conditions: RP62A; method in brief: as §2
Staphylococcus aureus [28] = test: Antibacterial activity against methicillin-resistant Staphylococcus aureus NRS51 measured after overnight incubation by broth double-dilution method; method in brief: as §1
Staphylococcus aureus [29] = test: Antibacterial activity against methicillin-resistant Staphylococcus aureus USA200 measured after overnight incubation by broth double-dilution method; method in brief: as §1
Staphylococcus aureus [30] = test: Antibacterial activity against methicillin-resistant Staphylococcus aureus 1 measured after overnight incubation by broth double-dilution method; method in brief: as §1
Listeria monocytogenes = test: Antibacterial activity against Listeria monocytogenes ATCC 19115 measured after overnight incubation by broth double-dilution method; method in brief: as §2
Staphylococcus aureus [31] = test: Antibacterial activity against methicillin-resistant Staphylococcus aureus NRS4 measured after overnight incubation by broth double-dilution method; method in brief: as §1
Staphylococcus aureus [32] = test: Antibacterial activity against methicillin-resistant Staphylococcus aureus NRS77 measured after overnight incubation by broth double-dilution method; method in brief: as §1

Row | SMILES | MIC (Staphylococcus aureus [1]) [µg/mL] | MIC (Staphylococcus aureus [2]) [µg/mL] | MIC (Staphylococcus aureus [3]) [µg/mL] | MIC (Staphylococcus aureus [4]) [µg/mL] | MIC (Staphylococcus aureus [5]) [µg/mL] | MIC (Staphylococcus aureus [6]) [µg/mL] | MIC (Staphylococcus aureus [7]) [µg/mL] | MIC (Staphylococcus aureus [8]) [µg/mL] | MIC (Staphylococcus aureus [9]) [µg/mL] | MIC (Staphylococcus aureus [10]) [µg/mL] | MIC (Staphylococcus aureus [11]) [µg/mL] | MIC (Staphylococcus aureus [12]) [µg/mL] | MIC (Staphylococcus aureus [13]) [µg/mL] | MIC (Staphylococcus aureus [14]) [µg/mL] | MIC (Enterococcus) [µg/mL] | MIC (Staphylococcus aureus [15]) [µg/mL] | MIC (Staphylococcus aureus [16]) [µg/mL] | MIC [17] [µg/mL] | MIC (Staphylococcus aureus [18]) [µg/mL] | MIC (Staphylococcus aureus [19]) [µg/mL] | further results
1 | O=c1c2ccccc2sn1C1CCCCCC1 | 2 (≈ 8.09 µM) | 3.9 (≈ 15.8 µM) | 3.9 (≈ 15.8 µM) | 3.9 (≈ 15.8 µM) | 1 (≈ 4.04 µM) | 0.5 (≈ 2.02 µM) | 3.9 (≈ 15.8 µM) | 2 (≈ 8.09 µM) | 0.5 (≈ 2.02 µM) | 1 (≈ 4.04 µM) | 2 (≈ 8.09 µM) | 3.9 (≈ 15.8 µM) | 2 (≈ 8.09 µM) | 3.9 (≈ 15.8 µM) | 2 (≈ 8.09 µM) | 3.9 (≈ 15.8 µM) | 3.9 (≈ 15.8 µM) | 7.8 (≈ 31.5 µM) | 2 (≈ 8.09 µM) | 1 (≈ 4.04 µM) | MIC (Staphylococcus aureus [20]): 7.8 µg/mL (≈ 31.5 µM); MIC (Enterococcus faecium): 7.8 µg/mL (≈ 31.5 µM); MIC (Staphylococcus aureus [21]): 15.6 µg/mL (≈ 63.1 µM); MIC (Staphylococcus aureus [22]): 7.8 µg/mL (≈ 31.5 µM); MIC (Enterococcus faecalis [23]): > 125 µg/mL; MIC (Enterococcus faecalis [24]): > 125 µg/mL; MIC (Staphylococcus aureus [25]): 3.9 µg/mL (≈ 15.8 µM); MIC (Staphylococcus aureus [26]): 2 µg/mL (≈ 8.09 µM); MIC [27]: 2 µg/mL (≈ 8.09 µM); MIC (Staphylococcus aureus [28]): 3.9 µg/mL (≈ 15.8 µM); MIC (Staphylococcus aureus [29]): 7.8 µg/mL (≈ 31.5 µM); MIC (Staphylococcus aureus [30]): 2 µg/mL (≈ 8.09 µM); MIC (Listeria monocytogenes): 3.9 µg/mL (≈ 15.8 µM); MIC (Staphylococcus aureus [31]): 2 µg/mL (≈ 8.09 µM); MIC (Staphylococcus aureus [32]): 2 µg/mL (≈ 8.09 µM)
2 | CC(C)Cn1c(=O)c2ccccc2[s+]1[O-] (stereo not given) | > 125 | > 125 | > 125 | > 125 | > 125 | > 125 | > 125 | > 125 | > 125 | > 125 | > 125 | > 125 | > 125 | > 125 | > 125 | > 125 | > 125 | > 125 | > 125 | > 125 | MIC (Staphylococcus aureus [20]): > 125 µg/mL; MIC (Enterococcus faecium): > 125 µg/mL; MIC (Staphylococcus aureus [21]): > 125 µg/mL; MIC (Staphylococcus aureus [22]): > 125 µg/mL; MIC (Enterococcus faecalis [23]): > 125 µg/mL; MIC (Enterococcus faecalis [24]): > 125 µg/mL; MIC (Staphylococcus aureus [25]): > 125 µg/mL; MIC (Staphylococcus aureus [26]): > 125 µg/mL; MIC [27]: > 125 µg/mL; MIC (Staphylococcus aureus [28]): > 125 µg/mL; MIC (Staphylococcus aureus [29]): > 125 µg/mL; MIC (Staphylococcus aureus [30]): > 125 µg/mL; MIC (Listeria monocytogenes): > 125 µg/mL; MIC (Staphylococcus aureus [31]): > 125 µg/mL; MIC (Staphylococcus aureus [32]): > 125 µg/mL
